Tested on: Fibroblast
Assay: Multiplex assay against human fibroblast
Assay type: toxicity, cell-based
Procedure, shortened: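 Compound was added to live cells that had been stained at seeding with Hoechst33342, BioTracker Green Microtubule Cytoskeleton Dye, MitoTracker Red and Annexin V Alexa Fluor 680, and imaging followed on a CQ1 microscope at 37°C and 5% CO2. CellPathfinder machine-learning gating divided cells into Hoechst high-intensity objects or normal cells, normal cells into healthy, pyknosed or fragmented nuclei, and pyknosed cells into mitotic or apoptotic. Tubulin, mitochondrial-mass and membrane-permeability phenotypes are per cents of healthy-nucleus cells.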

[1] = 12 h, 1 µM, compound concentration 1 uM, replicate 1
[2] = 12 h, 1 µM, compound concentration 1 uM, replicate 2
[3] = 12 h, 10 µM, compound concentration 10 uM, replicate 1
[4] = 12 h, 10 µM, compound concentration 10 uM, replicate 2
[5] = 24 h, 1 µM, compound concentration 1 uM, replicate 1
[6] = 24 h, 1 µM, compound concentration 1 uM, replicate 2
[7] = 24 h, 10 µM, compound concentration 10 uM, replicate 1
[8] = 24 h, 10 µM, compound concentration 10 uM, replicate 2
[9] = 48 h, 1 µM, compound concentration 1 uM, replicate 1
[10] = 48 h, 1 µM, compound concentration 1 uM, replicate 2
[11] = 48 h, 10 µM, compound concentration 10 uM, replicate 1
[12] = 48 h, 10 µM, compound concentration 10 uM, replicate 2

For C[C@H](NC(=O)c1c(C(F)F)nn(C)c1Oc1cccc(C(F)(F)F)c1)c1ccc(C(=O)O)cc1 [PALUPIPRANT], the “Population Apoptotic (%)” value [1] was 26%, the “Population Fragmented Nuclei (%)” value [1] was 29% and the “Population Healthy Nuclei (%)” value [1] was 57%. The “Population Hoechst High Intensity Objects (%)” value [1] was 5%, the “Population Membrane Permeable-Phenotype (%)” value [1] was 0% and the “Population Mitochondria Different-Phenotype (%)” value [1] was 4%. The “Population Mitotic Cells (%)” value [1] was 73%, the “Population Normal (%)” value [1] was 94% and the “Population Pyknosed Nuclei (%)” value [1] was 12%. For the same compound, the “Population Tubulin-Different-Phenotype (%)” value [1] was 23%, the “Total Cell Count” value [1] was 187 and the “Population Apoptotic (%)” value [2] was 24%. The “Population Fragmented Nuclei (%)” value [2] was 23%, the “Population Healthy Nuclei (%)” value [2] was 52% and the “Population Hoechst High Intensity Objects (%)” value [2] was 6%. The “Population Membrane Permeable-Phenotype (%)” value [2] was 11%, the “Population Mitochondria Different-Phenotype (%)” value [2] was 6% and the “Population Mitotic Cells (%)” value [2] was 75%. The “Population Normal (%)” value [2] was 93%, the “Population Pyknosed Nuclei (%)” value [2] was 23% and the “Population Tubulin-Different-Phenotype (%)” value [2] was 55%. The “Total Cell Count” value [2] was 148, the “Population Apoptotic (%)” value [3] was 45% and the “Population Fragmented Nuclei (%)” value [3] was 13%. The “Population Healthy Nuclei (%)” value [3] was 70%, the “Population Hoechst High Intensity Objects (%)” value [3] was 2% and the “Population Membrane Permeable-Phenotype (%)” value [3] was 2%. For the same compound, the “Population Mitochondria Different-Phenotype (%)” value [3] was 6%, the “Population Mitotic Cells (%)” value [3] was 55% and the “Population Normal (%)” value [3] was 97%. The “Population Pyknosed Nuclei (%)” value [3] was 16%, the “Population Tubulin-Different-Phenotype (%)” value [3] was 45% and the “Total Cell Count” value [3] was 126. For the same compound, the “Population Apoptotic (%)” value [4] was 35%, the “Population Fragmented Nuclei (%)” value [4] was 42% and the “Population Healthy Nuclei (%)” value [4] was 35%. The “Population Hoechst High Intensity Objects (%)” value [4] was 14%, the “Population Membrane Permeable-Phenotype (%)” value [4] was 13% and the “Population Mitochondria Different-Phenotype (%)” value [4] was 13%. The “Population Mitotic Cells (%)” value [4] was 64%, the “Population Normal (%)” value [4] was 85% and the “Population Pyknosed Nuclei (%)” value [4] was 22%. The “Population Tubulin-Different-Phenotype (%)” value [4] was 60%, the “Total Cell Count” value [4] was 149 and the “Population Apoptotic (%)” value [5] was 40%. The “Population Fragmented Nuclei (%)” value [5] was 32%, the “Population Healthy Nuclei (%)” value [5] was 58% and the “Population Hoechst High Intensity Objects (%)” value [5] was 5%. The “Population Membrane Permeable-Phenotype (%)” value [5] was 1%, the “Population Mitochondria Different-Phenotype (%)” value [5] was 4% and the “Population Mitotic Cells (%)” value [5] was 60%. For the same compound, the “Population Normal (%)” value [5] was 94%, the “Population Pyknosed Nuclei (%)” value [5] was 8% and the “Population Tubulin-Different-Phenotype (%)” value [5] was 15%. The “Total Cell Count” value [5] was 178, the “Population Apoptotic (%)” value [6] was 42% and the “Population Fragmented Nuclei (%)” value [6] was 26%. For the same compound, the “Population Healthy Nuclei (%)” value [6] was 53%, the “Population Hoechst High Intensity Objects (%)” value [6] was 7% and the “Population Membrane Permeable-Phenotype (%)” value [6] was 8%. For the same compound, the “Population Mitochondria Different-Phenotype (%)” value [6] was 5%, the “Population Mitotic Cells (%)” value [6] was 57% and the “Population Normal (%)” value [6] was 92%. The “Population Pyknosed Nuclei (%)” value [6] was 20%, the “Population Tubulin-Different-Phenotype (%)” value [6] was 51% and the “Total Cell Count” value [6] was 141. For the same compound, the “Population Apoptotic (%)” value [7] was 60%, the “Population Fragmented Nuclei (%)” value [7] was 18% and the “Population Healthy Nuclei (%)” value [7] was 62%. For the same compound, the “Population Hoechst High Intensity Objects (%)” value [7] was 5%, the “Population Membrane Permeable-Phenotype (%)” value [7] was 2% and the “Population Mitochondria Different-Phenotype (%)” value [7] was 7%. The “Population Mitotic Cells (%)” value [7] was 39%, the “Population Normal (%)” value [7] was 94% and the “Population Pyknosed Nuclei (%)” value [7] was 18%. For the same compound, the “Population Tubulin-Different-Phenotype (%)” value [7] was 35%, the “Total Cell Count” value [7] was 131 and the “Population Apoptotic (%)” value [8] was 38%. For the same compound, the “Population Fragmented Nuclei (%)” value [8] was 40%, the “Population Healthy Nuclei (%)” value [8] was 42% and the “Population Hoechst High Intensity Objects (%)” value [8] was 10%. For the same compound, the “Population Membrane Permeable-Phenotype (%)” value [8] was 13%, the “Population Mitochondria Different-Phenotype (%)” value [8] was 3% and the “Population Mitotic Cells (%)” value [8] was 61%. For the same compound, the “Population Normal (%)” value [8] was 89%, the “Population Pyknosed Nuclei (%)” value [8] was 17% and the “Population Tubulin-Different-Phenotype (%)” value [8] was 51%. For the same compound, the “Total Cell Count” value [8] was 138, the “Population Apoptotic (%)” value [9] was 53% and the “Population Fragmented Nuclei (%)” value [9] was 34%. For the same compound, the “Population Healthy Nuclei (%)” value [9] was 57%, the “Population Hoechst High Intensity Objects (%)” value [9] was 11% and the “Population Membrane Permeable-Phenotype (%)” value [9] was 0%. For the same compound, the “Population Mitochondria Different-Phenotype (%)” value [9] was 4%, the “Population Mitotic Cells (%)” value [9] was 46% and the “Population Normal (%)” value [9] was 88%. The “Population Pyknosed Nuclei (%)” value [9] was 7%, the “Population Tubulin-Different-Phenotype (%)” value [9] was 29% and the “Total Cell Count” value [9] was 184. The “Population Fragmented Nuclei (%)” value [10] was 30%, the “Population Healthy Nuclei (%)” value [10] was 50% and the “Population Hoechst High Intensity Objects (%)” value [10] was 3%. For the same compound, the “Population Membrane Permeable-Phenotype (%)” value [10] was 4%, the “Population Normal (%)” value [10] was 96% and the “Population Pyknosed Nuclei (%)” value [10] was 19%. The “Population Tubulin-Different-Phenotype (%)” value [10] was 53%, the “Total Cell Count” value [10] was 147 and the “Population Apoptotic (%)” value [11] was 73%. For the same compound, the “Population Fragmented Nuclei (%)” value [11] was 20%, the “Population Healthy Nuclei (%)” value [11] was 60% and the “Population Hoechst High Intensity Objects (%)” value [11] was 4%. For the same compound, the “Population Membrane Permeable-Phenotype (%)” value [11] was 1%, the “Population Mitochondria Different-Phenotype (%)” value [11] was 8% and the “Population Mitotic Cells (%)” value [11] was 26%. The “Population Normal (%)” value [11] was 95%, the “Population Pyknosed Nuclei (%)” value [11] was 18% and the “Population Tubulin-Different-Phenotype (%)” value [11] was 46%. The “Total Cell Count” value [11] was 130, the “Population Apoptotic (%)” value [12] was 60% and the “Population Fragmented Nuclei (%)” value [12] was 45%. For the same compound, the “Population Healthy Nuclei (%)” value [12] was 45%, the “Population Hoechst High Intensity Objects (%)” value [12] was 13% and the “Population Membrane Permeable-Phenotype (%)” value [12] was 10%. For the same compound, the “Population Mitochondria Different-Phenotype (%)” value [12] was 6%, the “Population Mitotic Cells (%)” value [12] was 40% and the “Population Normal (%)” value [12] was 86%. The “Population Pyknosed Nuclei (%)” value [12] was 9%, the “Population Tubulin-Different-Phenotype (%)” value [12] was 50% and the “Total Cell Count” value [12] was 122.

Reference: ChEMBL document CHEMBL5058577, “EUbOPEN Chemogenomics Library 2 (Multiplex)” (2022)
